Data taken from ChEMBL document CHEMBL1629600, “Multiple-dose pharmacokinetic behavior of elvucitabine, a nucleoside reverse transcriptase inhibitor, administered over 21 days with lopinavir-ritonavir in human immunodeficiency virus type 1-infected subjects” (Antimicrob Agents Chemother, 2009).

What was measured:
Homo sapiens [1] = species: Homo sapiens; test: Time prior to start absorption at second absorption site in HIV1 infected human at 20 mg after 24 hrs; type: ADME, organism-based; conditions: in vivo
In short: (§1)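 Population compartmental fit to all plasma concentrations over 804 h. Two-compartment model with two first-order absorption rates, lag times per dose and first-order elimination. Relative bioavailability allowed to differ for day 1, the only dose given before lopinavir-ritonavir. Weighting 1/S², with S² = (a + b×Y)². Parameters expressed relative to F (CL/F, V/F).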

[2] = Half life in HIV1 infected human at 10 mg qd for 21 days in presence of 400 mg of Lopinavir and 100 mg of itonavir administered once every 12 hrs; type: ADME, organism-based; conditions: in vivo
In short: (§2)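 Elimination rate constant and t1/2 obtained by noncompartmental analysis after the day-21 dose, using 336 h of terminal-phase sampling. Plasma collected through day 35 (days 25, 28, 35 after stopping). Concentrations measured by LC-MS/MS, range 0.500–100 ng/ml. Eight subjects per cohort; reported as mean (%CV), median (range).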

[3] = Terminal half life in HIV1 infected human at 20 mg administered once every 48 hrs for 21 days in presence of 400 mg of Lopinavir and 100 mg of itonavir administered once every 12 hrs; type: ADME, organism-based; conditions: in vivo, read-out: beta t1/2 (converted); in short: as §1
Homo sapiens [4] = test: Absorption rate constant at first absorption site in HIV1 infected human at 20 mg administered once every 48 hrs for 21 days in presence of 400 mg of Lopinavir and 100 mg of itonavir administered once every 12 hrs; type: ADME, organism-based; conditions: in vivo; in short: as §1
Homo sapiens [5] = test: Absorption rate constant at second absorption site in HIV1 infected human at 20 mg administered once every 48 hrs for 21 days in presence of 400 mg of Lopinavir and 100 mg of itonavir administered once every 12 hr; type: ADME, organism-based; conditions: in vivo; in short: as §1
[6] = Cmax in HIV1 infected human at 10 mg qd for 21 days in presence of 400 mg of Lopinavir and 100 mg of itonavir administered once every 12 hrs; type: ADME, organism-based; parameters: dose 10 mg; conditions: in vivo
In short: (§3)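 HIV-infected adults (3.6–5.6 log10 RNA copies/ml) given enteric-coated tablets fasting; lopinavir-ritonavir given with food 2 h later. Plasma drawn on days 1 and 21 predose and at 0.5–24 h postdose. LC-MS/MS assay, range 0.500–100 ng/ml. Noncompartmental analysis gave Cmax, Tmax, C24 (24-h concentration) and linear-trapezoidal AUC0-24. Reported as arithmetic mean (%CV), median (range).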

Homo sapiens [7] = test: Peripheral volume of distribution with respect to the bioavailability in HIV1 infected human at 20 mg administered once every 48 hrs for 21 days in presence of 400 mg of Lopinavir and 100 mg of itonavir administered once every 12 hrs; type: ADME, organism-based; conditions: in vivo; in short: as §1
[8] = Drug level in HIV1 infected human plasma at 10 mg after 24 hrs presence of 400 mg of Lopinavir and 100 mg of itonavir; type: ADME, organism-based; conditions: read-out: Drug uptake; in short: as §3
[9] = Cmax in HIV1 infected human at 5 mg after 24 hrs presence of 400 mg of Lopinavir and 100 mg of itonavir; type: ADME, organism-based; parameters: dose 5 mg; conditions: in vivo; in short: as §3
Homo sapiens [10] = test: Central volume of distribution with respect to the bioavailability in HIV1 infected human at 20 mg administered once every 48 hrs for 21 days in presence of 400 mg of Lopinavir and 100 mg of itonavir administered once every 12 hrs; type: ADME, organism-based; conditions: in vivo; in short: as §1
[11] = Cmax in HIV1 infected human at 5 mg qd for 21 days in presence of 400 mg of Lopinavir and 100 mg of itonavir administered once every 12 hrs; type: ADME, organism-based; parameters: dose 5 mg; conditions: in vivo; in short: as §3
Homo sapiens [12] = test: Time prior to start absorption at first absorption site in HIV1 infected human at 20 mg administered once every 48 hrs for 21 days in presence of 400 mg of Lopinavir and 100 mg of itonavir administered once every 12 hrs; type: ADME, organism-based; conditions: in vivo; in short: as §1
Homo sapiens [13] = test: Distributional clearance with respect to the bioavailability in HIV1 infected human at 20 mg administered once every 48 hrs for 21 days in presence of 400 mg of Lopinavir and 100 mg of itonavir administered once every 12 hrs; type: ADME, organism-based; conditions: in vivo; in short: as §1
[14] = Half life in HIV1 infected human at 20 mg administered once every 48 hrs for 21 days in presence of 400 mg of Lopinavir and 100 mg of itonavir administered once every 12 hrs; type: ADME, organism-based; conditions: in vivo; in short: as §2
[15] = Tmax in HIV1 infected human at 10 mg qd for 21 days in presence of 400 mg of Lopinavir and 100 mg of itonavir administered once every 12 hrs; type: ADME, organism-based; conditions: in vivo; in short: as §3
[16] = AUC (0 to 24 hrs) in HIV1 infected human at 10 mg after 24 hrs presence of 400 mg of Lopinavir and 100 mg of itonavir; type: ADME, organism-based; parameters: time < 24 hr, dose 10 mg; conditions: plasma; in short: as §3
[17] = Volume of distribution at steady state with respect to the bioavailability in HIV1 infected human at 20 mg administered once every 48 hrs for 21 days in presence of 400 mg of Lopinavir and 100 mg of itonavir administered once every 12 hrs; type: ADME, organism-based; conditions: in vivo, read-out: Vss/F; in short: as §1
[18] = Cmax in HIV1 infected human at 20 mg administered once every 48 hrs for 21 days in presence of 400 mg of Lopinavir and 100 mg of itonavir administered once every 12 hrs; type: ADME, organism-based; parameters: dose 20 mg; conditions: in vivo; in short: as §3
[19] = Half life in HIV1 infected human at 5 mg qd for 21 days in presence of 400 mg of Lopinavir and 100 mg of itonavir administered once every 12 hrs; type: ADME, organism-based; conditions: in vivo; in short: as §2
[20] = Tmax in HIV1 infected human at 20 mg after 24 hrs in presence of 400 mg of Lopinavir and 100 mg of itonavir administered once every 12 hrs; type: ADME, organism-based; conditions: in vivo; in short: as §3
[21] = Cmax in HIV1 infected human at 10 mg after 24 hrs presence of 400 mg of Lopinavir and 100 mg of itonavir; type: ADME, organism-based; parameters: dose 10 mg; conditions: in vivo; in short: as §3
Homo sapiens [22] = species: Homo sapiens; test: Time prior to start absorption at first absorption site in HIV1 infected human at 20 mg after 24 hrs; type: ADME, organism-based; conditions: in vivo; in short: as §1
[23] = Drug level in HIV1 infected human plasma at 5 mg qd for 21 days in presence of 400 mg of Lopinavir and 100 mg of itonavir administered once every 12 hrs; type: ADME, organism-based; conditions: read-out: Drug uptake; in short: as §3
[24] = Oral bioavailability in HIV1 infected human at 20 mg after 24 hrs; type: ADME, organism-based; conditions: in vivo; in short: as §1
[25] = Tmax in HIV1 infected human at 20 mg administered once every 48 hrs for 21 days in presence of 400 mg of Lopinavir and 100 mg of itonavir administered once every 12 hrs; type: ADME, organism-based; conditions: in vivo; in short: as §3
[26] = Drug level in HIV1 infected human plasma at 20 mg administered once every 48 hrs for 21 days in presence of 400 mg of Lopinavir and 100 mg of itonavir administered once every 12 hrs; type: ADME, organism-based; conditions: read-out: Drug uptake; in short: as §3
[27] = Apparent oral clearance in HIV1 infected human at 20 mg administered once every 48 hrs for 21 days in presence of 400 mg of Lopinavir and 100 mg of itonavir administered once every 12 hrs; type: ADME, organism-based; conditions: in vivo; in short: as §1
[28] = AUC (0 to 24 hrs) in HIV1 infected human at 5 mg qd for 21 days in presence of 400 mg of Lopinavir and 100 mg of itonavir administered once every 12 hrs; type: ADME, organism-based; parameters: time < 24 hr, dose 5 mg; conditions: plasma; in short: as §3
[29] = Drug level in HIV1 infected human plasma at 5 mg after 24 hrs presence of 400 mg of Lopinavir and 100 mg of itonavir; type: ADME; conditions: read-out: Drug uptake; in short: as §3
[30] = AUC (0 to 24 hrs) in HIV1 infected human at 20 mg administered once every 48 hrs for 21 days in presence of 400 mg of Lopinavir and 100 mg of itonavir administered once every 12 hrs; type: ADME, organism-based; parameters: dose 20 mg, time < 24 hr; conditions: plasma; in short: as §3
[31] = Drug level in HIV1 infected human plasma at 20 mg after 24 hrs in presence of 400 mg of Lopinavir and 100 mg of itonavir administered once every 12 hrs; type: ADME; conditions: read-out: Drug uptake; in short: as §3
[32] = AUC (0 to 24 hrs) in HIV1 infected human at 20 mg after 24 hrs in presence of 400 mg of Lopinavir and 100 mg of itonavir administered once every 12 hrs; type: ADME, organism-based; parameters: time < 24 hr, dose 20 mg; conditions: plasma; in short: as §3
[33] = AUC (0 to 24 hrs) in HIV1 infected human at 5 mg after 24 hrs presence of 400 mg of Lopinavir and 100 mg of itonavir; type: ADME, organism-based; parameters: time < 24 hr, dose 5 mg; conditions: plasma; in short: as §3
[34] = Drug level in HIV1 infected human plasma at 10 mg qd for 21 days in presence of 400 mg of Lopinavir and 100 mg of itonavir administered once every 12 hrs; type: ADME, organism-based; conditions: read-out: Drug uptake; in short: as §3
[35] = Tmax in HIV1 infected human at 5 mg after 24 hrs presence of 400 mg of Lopinavir and 100 mg of itonavir; type: ADME, organism-based; conditions: in vivo; in short: as §3
Homo sapiens [36] = test: Time prior to start absorption at second absorption site in HIV1 infected human at 20 mg administered once every 48 hrs for 21 days in presence of 400 mg of Lopinavir and 100 mg of itonavir administered once every 12 hrs; type: ADME, organism-based; conditions: in vivo; in short: as §1
[37] = Tmax in HIV1 infected human at 5 mg qd for 21 days in presence of 400 mg of Lopinavir and 100 mg of itonavir administered once every 12 hrs; type: ADME, organism-based; conditions: in vivo; in short: as §3
[38] = Cmax in HIV1 infected human at 20 mg after 24 hrs in presence of 400 mg of Lopinavir and 100 mg of itonavir administered once every 12 hrs; type: ADME, organism-based; parameters: dose 20 mg; conditions: in vivo; in short: as §3
[39] = AUC (0 to 24 hrs) in HIV1 infected human at 10 mg qd for 21 days in presence of 400 mg of Lopinavir and 100 mg of itonavir administered once every 12 hrs; type: ADME, organism-based; parameters: dose 10 mg, time < 24 hr; conditions: plasma; in short: as §3
[40] = Tmax in HIV1 infected human at 10 mg after 24 hrs presence of 400 mg of Lopinavir and 100 mg of itonavir; type: ADME, organism-based; conditions: in vivo; in short: as §3

With `Nc1nc(=O)n([C@@H]2C=C[C@H](CO)O2)cc1F` [ELVUCITABINE] the Time (Homo sapiens [1]) was 0.445 h, the half-life [2] was 112 h and the half-life [3] was 120 h. It also gave a ka (Homo sapiens [4]) of 0.065 h⁻¹, a ka (Homo sapiens [5]) of 0.42 h⁻¹ and a Cmax [6] of 49.9 ng/mL. It also gave a Vp/F (Homo sapiens [7]) of 1618 L, a concentration at 24 h [8] of 1.87 ng/mL and a Cmax [9] of 7.25 ng/mL. It also gave a Vc/F (Homo sapiens [10]) of 6.43 L, a Cmax [11] of 23.1 ng/mL and a Time (Homo sapiens [12]) of 0.341 h. It also gave a CLd/F (Homo sapiens [13]) of 15.4 L/h, a half-life [14] of 105 h and a Tmax [15] of 3.75 h. For the same molecule, the AUC(0-t) at 24 h [16] was 155 ng·h/mL, the Vd/F [17] was 1620 L and the Cmax [18] was 108 ng/mL. The half-life [19] was 92.5 h, the Tmax [20] was 3.75 h and the Cmax [21] was 25.3 ng/mL. For the same molecule, the Time (Homo sapiens [22]) was 0.363 h, the concentration at 21 days [23] was 4.38 ng/mL and the bioavailability [24] was 55.4%. For the same molecule, the Tmax [25] was 4 h, the concentration at 21 days [26] was 12 ng/mL and the CL/F [27] was 423 mL/min. For the same molecule, the AUC at 24 h [28] was 214 ng·h/mL, the concentration at 24 h [29] was 0.832 ng/mL and the AUC at 24 h [30] was 749 ng·h/mL. The concentration at 24 h [31] was 3.41 ng/mL, the AUC at 24 h [32] was 262 ng·h/mL and the AUC(0-t) at 24 h [33] was 59.9 ng·h/mL. The concentration at 21 days [34] was 9.7 ng/mL, the Tmax [35] was 6.63 h and the Time (Homo sapiens [36]) was 1.02 h. For the same molecule, the Tmax [37] was 7 h, the Cmax [38] was 39.1 ng/mL and the AUC at 24 h [39] was 435 ng·h/mL. It also gave a Tmax [40] of 3.31 h.
